Results taken from ChEMBL document CHEMBL1138564, “Microwave-induced synthesis and anti-microbial activities of 7,10,11,12-tetrahydrobenzo[c]acridin-8(9H)-one derivatives” (2009).
In brackets after ≈: the same amount, converted by molar mass. Activity calls are given as the source filed them. The rule behind the calls is not given here.

Tests used:
Assay type in all cases: functional
Salmonella typhimurium = test: Antimicrobial activity against Salmonella Typhimurium NCIM 2501 at 1000 ug/disk after 24 hrs by disk diffusion method
How it was run: (§1)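 Disc diffusion. 100 µl of bacterial suspension at 10⁸ CFU/ml was spread on Mueller–Hinton agar. Discs loaded with test compound dissolved in DMSO were placed on the lawn, with a DMSO-only disc as negative control. Plates were incubated at 37 °C for 24 h, and the inhibition zone diameter was measured.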

Escherichia coli [1] = test: Antimicrobial activity against Escherichia coli NCIM 2065 at 1000 ug/disk after 24 hrs by disk diffusion method; settings: NCIM 2065, 24 h, read-out: DIZ
How it was run: (§2)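 Disc diffusion on Mueller–Hinton agar. 100 µl of bacterial suspension at 10⁸ CFU/ml is spread on the plate. Discs carry test compounds at two loadings, dissolved in DMSO; DMSO alone serves as negative control. Ofloxacin disc is the positive reference. Plates are incubated at 37 °C for 24 h, and the inhibition zone diameter is measured.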

Aspergillus flavus [2] = test: Antimicrobial activity against Aspergillus flavus NCIM 902 at 1000 ug/disk after 72 hrs by disk diffusion method; settings: NCIM 902, 72 h, read-out: DIZ
How it was run: (§3)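 Disc diffusion on Sabouraud's dextrose agar. 100 µl of fungal suspension at 10⁶ CFU/ml is spread on the plate. Discs carry test compounds at two loadings in DMSO; DMSO alone is the negative control. Clotrimazole disc is the positive reference. Plates are incubated at 27 °C for 72 h, and the zone of inhibition diameter is measured.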

Rhodotorula mucilaginosa [3] = test: Antimicrobial activity against Rhodotorula rubra NCIM 3174 at 500 ug/disk after 72 hrs by disk diffusion method; settings: NCIM 3174, 72 h, read-out: DIZ
How it was run: (§4)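 Fungal disc diffusion. 100 µl of suspension at 10⁶ CFU/ml was spread on Sabouraud's dextrose agar. Discs carrying test compound in DMSO were applied, with a DMSO-only disc as negative control. Plates were incubated at 27 °C for 72 h, and the zone of inhibition diameter was measured.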

Penicillium chrysogenum [4] = test: Antimicrobial activity against Penicillium chrysogenum NCIM 707 at 500 ug/disk after 72 hrs by disk diffusion method; how it was run: as §3
Aspergillus fumigatus = test: Antimicrobial activity against Aspergillus fumigatus NCIM 902 at 1000 ug/disk after 72 hrs by disk diffusion method; settings: NCIM 902, 72 h, read-out: DIZ; how it was run: as §3
Aliivibrio fischeri [5] = test: Antimicrobial activity against Vibrio fischeri NCIM 2154 at 500 ug/disk after 24 hrs by disk diffusion method; how it was run: as §1
Aspergillus flavus [6] = test: Antimicrobial activity against Aspergillus flavus NCIM 902 after 72 hrs by serial dilution method; settings: NCIM 535, 72 h, in the assay text read “NCIM 535” for “NCIM 902”
How it was run: (§5)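 MIC by broth dilution in Sabouraud's dextrose broth, only for fungi sensitive in disc diffusion. Two-fold serial dilutions of compounds are made in 1 ml broth per tube, range 3.9 to 1000. Inoculated tubes are incubated at 27 °C for 72 h.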

[7] = system: Rhodococcus corynebacterioides; test: Antimicrobial activity against Corynebacterium rubrum NCIM 2252 at 1000 ug/disk after 24 hrs by disk diffusion method; settings: Rhodococcoides corynebacterioides; how it was run: as §2
Aspergillus flavus [8] = test: Antimicrobial activity against Aspergillus flavus NCIM 902 at 500 ug/disk after 72 hrs by disk diffusion method; settings: NCIM 902, 72 h, read-out: DIZ; how it was run: as §3
Trichoderma viride [9] = test: Antimicrobial activity against Trichoderma viride NCIM 1195 after 72 hrs by serial dilution method; settings: NCIM 1195, 72 h
How it was run: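 MIC by broth dilution in Sabouraud's dextrose broth, run only on fungi found sensitive in the disc assay. Twofold serial dilutions were made in 1 ml broth per tube, covering 3.9 to 1000. Inoculated tubes were incubated at 27 °C for 72 h.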

Lipomyces lipofer = test: Antimicrobial activity against Lipomyces lipofer NCIM 3252 at 500 ug/disk after 72 hrs by disk diffusion method; how it was run: as §3
Aspergillus parasiticus [10] = test: Antimicrobial activity against Aspergillus parasiticus NCIM 904 at 500 ug/disk after 72 hrs by disk diffusion method; settings: NCIM 904, 72 h, read-out: DIZ; how it was run: as §3
Pseudomonas aeruginosa [11] = test: Antimicrobial activity against Pseudomonas aeruginosa NCIM 2200 at 500 ug/disk after 24 hrs by disk diffusion method; how it was run: as §1
Aliivibrio fischeri [12] = test: Antimicrobial activity against Vibrio fischeri NCIM 2154 at 1000 ug/disk after 24 hrs by disk diffusion method; how it was run: as §1
Klebsiella aerogenes [13] = test: Antimicrobial activity against Klebsiella aerogenes NCIM 2239 at 1000 ug/disk after 24 hrs by disk diffusion method; how it was run: as §2
Escherichia coli [14] = test: Antimicrobial activity against Escherichia coli NCIM 2065 after 24 hrs by serial dilution method; settings: NCIM 2065, 24 h
How it was run: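 Broth dilution MIC in nutrient broth, run only for organisms found sensitive in disc diffusion. Compounds are two-fold serially diluted in 1 ml sterile broth per tube, spanning 3.9 to 1000. Inoculated tubes are incubated at 37 °C for 24 h.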

Proteus vulgaris [15] = test: Antimicrobial activity against Proteus vulgaris NCIM 2027 at 1000 ug/disk after 24 hrs by disk diffusion method; how it was run: as §2
Escherichia coli [16] = test: Antimicrobial activity against Escherichia coli NCIM 2065 at 500 ug/disk after 24 hrs by disk diffusion method; settings: NCIM 2065, 24 h, read-out: DIZ; how it was run: as §2
Pseudomonas aeruginosa [17] = test: Antimicrobial activity against Pseudomonas aeruginosa NCIM 2200 at 1000 ug/disk after 24 hrs by disk diffusion method; how it was run: as §2
Trichoderma viride [18] = test: Antimicrobial activity against Trichoderma viride NCIM 1195 at 1000 ug/disk after 72 hrs by disk diffusion method; settings: NCIM 1195, 72 h, read-out: DIZ; how it was run: as §4
[19] = system: Rhodococcus corynebacterioides; test: Antimicrobial activity against Corynebacterium rubrum NCIM 2252 at 500 ug/disk after 24 hrs by disk diffusion method; settings: Rhodococcoides corynebacterioides; how it was run: as §2
Proteus vulgaris [20] = test: Antimicrobial activity against Proteus vulgaris NCIM 2027 at 500 ug/disk after 24 hrs by disk diffusion method; how it was run: as §2
Penicillium chrysogenum [21] = test: Antimicrobial activity against Penicillium chrysogenum NCIM 707 at 1000 ug/disk after 72 hrs by disk diffusion method; settings: NCIM 707, 72 h, read-out: DIZ; how it was run: as §3
Staphylococcus = test: Antimicrobial activity against Staphylococcus albus NCIM 2178 at 1000 ug/disk after 24 hrs by disk diffusion method; how it was run: as §1
Bacillus subtilis = test: Antimicrobial activity against Bacillus subtilis NCIM 2063 at 500 ug/disk after 24 hrs by disk diffusion method; settings: NCIM 2063, 24 h, read-out: DIZ; how it was run: as §2
Rhodotorula mucilaginosa [22] = test: Antimicrobial activity against Rhodotorula rubra NCIM 3174 at 1000 ug/disk after 72 hrs by disk diffusion method; settings: NCIM 3174, 72 h, read-out: DIZ; how it was run: as §4
Klebsiella aerogenes [23] = test: Antimicrobial activity against Klebsiella aerogenes NCIM 2239 at 500 ug/disk after 24 hrs by disk diffusion method; how it was run: as §2
Trichoderma viride [24] = test: Antimicrobial activity against Trichoderma viride NCIM 1195 at 500 ug/disk after 72 hrs by disk diffusion method; how it was run: as §4
Bacillus cereus [25] = test: Antimicrobial activity against Bacillus cereus NCIM 2155 at 500 ug/disk after 24 hrs by disk diffusion method; settings: NCIM 2155, 24 h, read-out: DIZ; how it was run: as §2
Aspergillus parasiticus [26] = test: Antimicrobial activity against Aspergillus parasiticus NCIM 904 after 72 hrs by serial dilution method; settings: NCIM 904, 72 h; how it was run: as §5
Bacillus cereus [27] = test: Antimicrobial activity against Bacillus cereus NCIM 2155 at 1000 ug/disk after 24 hrs by disk diffusion method; settings: NCIM 2155, 24 h, read-out: DIZ; how it was run: as §2

| Structure (SMILES) | zone of inhibition at 1000 µg/disc (Escherichia coli [1]) | zone of inhibition at 1000 µg/disc (Aspergillus flavus [2]) | zone of inhibition at 500 µg/disc (Rhodotorula mucilaginosa [3]) | zone of inhibition at 1000 µg/disc (Aspergillus fumigatus) | MIC (Aspergillus flavus [6]) | zone of inhibition at 500 µg/disc (Aspergillus flavus [8]) | MIC (Trichoderma viride [9]) | diameter of the inhibition zone (DIZ) (Lipomyces lipofer) | zone of inhibition at 500 µg/disc (Aspergillus parasiticus [10]) | MIC (Escherichia coli [14]) | zone of inhibition at 500 µg/disc (Escherichia coli [16]) | zone of inhibition at 1000 µg/disc (Trichoderma viride [18]) | zone of inhibition at 1000 µg/disc (Penicillium chrysogenum [21]) | zone of inhibition at 500 µg/disc (Bacillus subtilis) | zone of inhibition at 1000 µg/disc (Rhodotorula mucilaginosa [22]) | diameter of the inhibition zone (DIZ) (Klebsiella aerogenes [23]) | zone of inhibition at 500 µg/disc (Bacillus cereus [25]) | MIC (Aspergillus parasiticus [26]) | zone of inhibition at 1000 µg/disc (Bacillus cereus [27]) | other results |
| --- | --- | --- | --- | --- | --- | --- | --- | --- | --- | --- | --- | --- | --- | --- | --- | --- | --- | --- | --- | --- |
| O=C1CCCC2=C1C(c1ccccc1O)c1ccc3ccccc3c1N2 (centres undefined) | 9 mm | 11 mm | 11 mm | 12 mm | 31.2 µg/mL (≈ 91.4 µM) | 8 mm | 62.5 µg/mL (≈ 183 µM) | inactive | 9 mm | 125 µg/mL (≈ 366 µM) | 8 mm | 10 mm | 9 mm | 8 mm | 13 mm | inactive | 7 mm | 62.5 µg/mL (≈ 183 µM) | 8 mm | diameter of the inhibition zone (DIZ) (Salmonella typhimurium; Salmonella enterica subsp. enterica serovar Typhimurium): inactive; diameter of the inhibition zone (DIZ) (Penicillium chrysogenum [4]): inactive; diameter of the inhibition zone (DIZ) (Aliivibrio fischeri [5]): inactive; diameter of the inhibition zone (DIZ) [7]: inactive; diameter of the inhibition zone (DIZ) (Pseudomonas aeruginosa [11]): inactive; diameter of the inhibition zone (DIZ) (Aliivibrio fischeri [12]): inactive; diameter of the inhibition zone (DIZ) (Klebsiella aerogenes [13]): inactive; diameter of the inhibition zone (DIZ) (Proteus vulgaris [15]): inactive; diameter of the inhibition zone (DIZ) (Pseudomonas aeruginosa [17]): inactive; diameter of the inhibition zone (DIZ) [19]: inactive; diameter of the inhibition zone (DIZ) (Proteus vulgaris [20]): inactive; diameter of the inhibition zone (DIZ) (Staphylococcus): inactive; zone of inhibition at 500 µg/disc (Trichoderma viride [24]; NCIM 1195, 72 h, read-out: DIZ): 9 mm |
| O=C1CCCC2=C1C(c1ccc(Cl)cc1)c1ccc3ccccc3c1N2 (centres undefined) | 8 mm | 10 mm | 12 mm | 10 mm | 62.5 µg/mL (≈ 174 µM) | 7 mm | 125 µg/mL (≈ 347 µM) | inactive | 10 mm | 62.5 µg/mL (≈ 174 µM) | 7 mm | 8 mm | 8 mm | 8 mm | 16 mm | inactive | 10 mm | 31.2 µg/mL (≈ 86.7 µM) | 13 mm | zone of inhibition at 1000 µg/disc (Salmonella typhimurium; Salmonella enterica, NCIM 2501, 24 h, read-out: DIZ): 11 mm; zone of inhibition at 500 µg/disc (Penicillium chrysogenum [4]; NCIM 707, 72 h, read-out: DIZ): 7 mm; zone of inhibition at 500 µg/disc (Aliivibrio fischeri [5]; NCIM 2154, 24 h, read-out: DIZ): 8 mm; zone of inhibition at 1000 µg/disc ([7]; NCIM 2252, 24 h, read-out: DIZ): 8 mm; zone of inhibition at 500 µg/disc (Pseudomonas aeruginosa [11]; NCIM 2200, 24 h, read-out: DIZ): 7 mm; zone of inhibition at 1000 µg/disc (Aliivibrio fischeri [12]; NCIM 2154, 24 h, read-out: DIZ): 9 mm; zone of inhibition at 1000 µg/disc (Klebsiella aerogenes [13]; NCIM 2239, 24 h, read-out: DIZ): 9 mm; zone of inhibition at 1000 µg/disc (Proteus vulgaris [15]; NCIM 2027, 24 h, read-out: DIZ): 9 mm; zone of inhibition at 1000 µg/disc (Pseudomonas aeruginosa [17]; NCIM 2200, 24 h, read-out: DIZ): 10 mm; zone of inhibition at 500 µg/disc ([19]; NCIM 2252, 24 h, read-out: DIZ): 7 mm; zone of inhibition at 500 µg/disc (Proteus vulgaris [20]; NCIM 2027, 24 h, read-out: DIZ): 7 mm; zone of inhibition at 1000 µg/disc (Staphylococcus; NCIM 2178, 24 h, read-out: DIZ): 10 mm; diameter of the inhibition zone (DIZ) (Trichoderma viride [24]): inactive |
